Experimental data published in PMC7116464 (Biochemical pharmacology, 2019).

Tests used:
[1] = test system: hemin degradation in LtP homogenates and SGF/MCF fractions; assay: Hemin degradation in LtP homogenates and SGF/MCF subfractions by HPLC; type: biochemical, Leishmania tarentolae; conditions: 40 µM ZnPP, 7 µM hemin, 0, 2 or 4 h at 26 °C
Outline: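 LtP homogenates from hypo-osmotic lysis and freeze–thaw (37 mg protein/mL), or pooled SGF/MCF pellets from differential centrifugation (3.7 mg protein/mL). Samples diluted in phosphate buffer pH 7.4 with 7 µM hemin plus 1.1 mM NADPH or 40 µM ZnPP; 0, 2 or 4 h at 26 °C. Hemin followed by HPLC-UV, normalised to 0 h; mean ± SD, n = 3.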

[2] = test system: Leishmania tarentolae promastigotes (LtP); assay: Metal; type: cell-based; conditions: 0 - 3 days; for iron content in LtP: 10 µM SnMP or 1 µM ZnPP, ICP-OES
Outline: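 Promastigotes (3.6 × 10^7/mL at day 0, OD600 0.3) grown in medium alone, with 10 µM SnMP or with 1 µM ZnPP for 0–3 days at 27 °C. After acid digestion (final 2 h at 75 °C), Fe measured by ICP-OES against 0.01–10 ppm standards. Sn measured by ICP-MS (120Sn, 0.1–100 ppb standards, isotope-corrected) after further 3-fold dilution. Results given as amol/cell.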

[3] = test system: Leishmania tarentolae promastigotes (LtP); type: cell-based; conditions: for influence on the antileishmanial action (IC50) of Asc and Art: PIH 100 µM, SnMP 50 µM, CrMP 50 µM, NAC 2 mM, LtP in YEM/PBS with 6 µM hemin; for IC50: Leishmania tarentolae, read-out: IC50 in the absence of additional inhibitors
[4] = test system: HO-like activity in LtP homogenates; assay: Heme oxygenase-like activity; type: biochemical, Leishmania tarentolae
[5] = test system: Leishmania tarentolae promastigotes (LtP); assay: Viability assay of LtP; type: cell-based; conditions: calculated from IC50, J774/IC50, LtP
[6] = test system: J774 macrophages; assay: Viability assay of J774 cells; type: cell-based, murine; conditions: Mus musculus, J774, read-out: IC50 J774
Outline: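 J774A.1 macrophages seeded at 1 × 10^5/mL in DMEM/10% FCS and allowed to attach for 24 h (37 °C, 5% CO2). Wells washed with PBS and refilled with medium. Compounds added from 25 or 200 µM in five 1:5 serial dilutions, triplicate. After 24 h, 20 µM resazurin (final) added for 4 h; fluorescence read at ex 560/em 590 nm.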

[7] = test system: labile iron pool (LIP) in LtP; assay: Low temperature EPR spectroscopy of the labile iron pool in LtP; type: cell-based, Leishmania tarentolae; conditions: 1 mM EP, 1 h at 26 °C, EPR at 77 K
[8] = test system: splenic parasite burden; conditions: Art orally 25 mg/kg body weight vs SAG 20 mg/kg body weight; cited from earlier work
[9] = SnMP or CrMP 38 µM, 77 µM, hemin 6.67 µM, NADPH 1 mM, RLS, 27 °C, 30 min

Row | Compound | influence on the antileishmanial action (IC50) of Asc and Art [3] | IC50, J774/IC50, LtP (selectivity index) [5] | IC50 [6] | also measured
1 | C=CC1=C(C)c2cc3[n-]c(cc4nc(cc5[n-]c(cc1n2)c(C)c5C=C)C(C)=C4CCC(=O)O)c(CCC(=O)O)c3C.[Zn+2] [ZnPP, zinc protoporphyrin] |  |  |  | hemin degradation [1]: strongly inhibited; iron content in LtP [2]: small decline but no total inhibition of iron import into LtP
2 | Tin mesoporphyrin [SnMP] | inhibited the antileishmanial activity of Art stronger than that of Asc |  |  | HO-like activity (bilirubin formation) [4, 9]: inhibit this HO-like activity; iron content in LtP [2]: almost identical over several days; Sn accumulation in LtP ([2]; 10 µM SnMP, ICP-MS): taken up into LtP
3 | C[C@H]1[C@@H](O)O[C@@H]2O[C@@]3(C)CC[C@H]4[C@H](C)CC[C@@H]1[C@@]24OO3 [DHA, dihydroartemisinin] |  | 20 | 14.8 ± 6.49 µM | 
4 | CC(=O)N[C@@H](CS)C(=O)O [NAC, N-acetylcysteine] | inhibited the action of Asc and even stronger that of Art |  |  | 
5 | N=C(N)c1ccc(OCCCCCOc2ccc(C(=N)N)cc2)cc1 [Pen, pentamidine isethionate] |  | 15 | 12.3 ± 3.96 µM | 
6 | CC(C)C12C=CC(C)(CC1)OO2 (centres unmarked) [Asc, Ascaridole] |  | 7 | 202 ± 38.2 µM | IC50 [3]: 28.3 ± 6.7 µM
7 | C[C@H]1[C@H](OC(=O)CCC(=O)O)O[C@@H]2O[C@@]3(C)CC[C@H]4[C@H](C)CC[C@@H]1[C@@]24OO3 [Arsu, artesunate] |  | 9 | 16.9 ± 5.2 µM | 
8 | Cc1ncc(CO)c(/C=N/NC(=O)c2ccncc2)c1O [PIH, Pyridoxal isonicotinoyl hydrazone] | non-selectively inhibited the action of both Asc and Art in a similar fashion |  |  | 
9 | C[C@@H]1CC[C@H]2[C@@H](C)C(=O)O[C@@H]3O[C@@]4(C)CC[C@@H]1[C@]32OO4 [Art, artemisinin] |  |  | 192 ± 41.1 µM | IC50 [3]: 2.96 ± 0.71 µM; HO-like activity (bilirubin formation) ([4]; Art 500 µM in the presence of catalase 2520 U/mL): inhibited the HO-like activity in LtP homogenates; influence on the redox state of the LIP (apparent Fe3+) [7]: influences the redox state of the LIP in LtP to a much lesser extent than Asc; splenic parasite burden [8]: reduce the splenic parasite burden slightly more than sodium antimony gluconate (SAG)
10 | C[C@@H]1CC[C@H]2[C@@H](C)C(=O)O[C@@H]3O[C@@]4(C)CC[C@@H]1[C@]32O4 [DeoxyArt, deoxyartemisinin] |  | 1 | > 200 µM | 
11 | chromium mesoporphyrin [CrMP] | inhibited the antileishmanial activity of Art stronger than that of Asc |  |  | HO-like activity (bilirubin formation) [4, 9]: inhibit this HO-like activity
